Published values of several laboratories.
Compare with care: the assays were run in different laboratories.
Target: Ephrin type-A receptor 2 (EPHA2, Homo sapiens, UniProt P29317)

Compound | test | setting | remaining binding [%]
Cc1cnc(Nc2ccc(C(=O)N3CCC(N4CCCC4)CC3)cc2)nc1-c1cc2ccccc2s1 | binding, competition with immobilised ligand | 1 µM | 26
CN(C)c1nccc(-c2cnn3ncccc23)n1 | binding | 1 µM | 85
C[C@H](c1ccc(F)cc1)N(Cc1cccc(C(=O)O)c1)C(=O)c1cnc2ccccc2c1 | cell-free assay, competition with immobilised ligand | 1 µM | 100
CN(C)c1nccc(-c2cnc3ncccn23)n1 | binding | 1 µM | 100
C[C@@H]1CN(c2ccc3ncc(-c4ccc5[nH]nc(C6CC6)c5c4)n3n2)C[C@H](C)O1 | binding, competition with immobilised ligand | 50 nM | 86
C=CC(=O)N1CCC(C(=O)NCC(=O)N2CCN(c3nc(-c4cnc(N)nc4C(F)F)nc(N4CCOCC4)n3)CC2)CC1 | binding, competition with immobilised ligand | 1 µM | 95
F[C@@H]1CCN(c2nccc(-c3cnn4ncccc34)n2)C1 | binding | 1 µM | 100
O=C(c1ccc(Nc2nccc(-c3cc4ccccc4s3)n2)cc1)N1CCC(N2CCCC2)CC1 | binding, competition with immobilised ligand | 1 µM | 65
C[C@@H]1CN(c2cc(-c3n[nH]c4ccc(OC5(C)CC5)cc34)ncn2)C[C@H](C)O1 | cell-free assay, competition with immobilised ligand | 0.1 µM | 72
Cc1cnn2ncc(-c3ccnc(N(C)C)n3)c2c1 | binding | 1 µM | 95
CCOCCn1cc(C(=O)Nc2ccc(-n3nc(-c4cccnc4)cc3C(F)(F)F)cn2)ccc1=O | cell-free assay, competition with immobilised ligand | 1 µM | 93
CCN1CCN(Cc2ccc(C(=O)Nc3ccc(C)c(Oc4ccc5c(c4)CC(=O)N5)c3)cc2C(F)(F)F)CC1 | binding, competition with immobilised ligand | 1 µM | 73
Cc1nc(C2CCN(C(=O)c3ccc(OC(F)(F)F)cc3N)CC2)c2ncc(N3CCN(C)CC3)cc2n1 | cell-free assay, competition with immobilised ligand | 1 µM | 100
C[C@@H](c1ccc(-n2cnc3c(N)ncnc32)cc1)N1CCc2nn(C)c(Cc3ccccc3)c2C1=O | binding, competition with immobilised ligand | 0.1 µM | 100
CC(C)(C)c1ccc(-c2nc(CBr)nn2-c2cccc(O)c2)cc1 | cell-free assay, competition with immobilised ligand | 10 µM | 89
c1cncc(-c2cccc(Nc3nccc(NC4CCCCC4)n3)c2)c1 | binding, competition with immobilised ligand | 10 µM | 83
N[C@H]1CCN(c2nccc(-c3cnn4ncccc34)n2)C1 | binding | 1 µM | 87
Cc1cc(C)c(-n2ccn3nc(-c4cccnc4)cc23)cc1NC(=O)c1cc(C#N)cc(S(F)(F)(F)(F)F)c1 | cell-free assay, competition with immobilised ligand | 0.1 µM | 79.6
C[C@H]1CCN(c2nccc(-c3cnn4ncccc34)n2)C1 | binding | 1 µM | 100
Cc1noc([C@H]2C[C@@H](c3ccc(C(F)(F)F)cc3)CN(C(=O)N3CCS(=O)(=O)C3)C2)n1 | cell-free assay, competition with immobilised ligand | 1 µM | 100
O=C(c1ccc(Nc2ncc(Cl)c(-c3cc4ccccc4s3)n2)cc1)N1CCC(N2CCCC2)CC1 | binding, competition with immobilised ligand | 1 µM | 60
O=C(Nc1c[nH]nc1C(=O)NC1CCNCC1)c1cc(F)cc(F)c1 | binding, competition with immobilised ligand | 1 µM | 100
CS(=O)(=O)c1cc(C2(NC(=O)c3cncc4c3cnn4-c3ccc(F)cc3)CC2)ccn1 | cell-free assay, competition with immobilised ligand | 1 µM | 100
CN(CCCC(F)(F)F)c1nccc(-c2cnn3ncccc23)n1 | binding | 1 µM | 82
CNC(=O)[C@@H]1CC[C@@H](n2c(-c3ccc4cnccc4c3)nc3ccc(C(=O)NCc4cccc(C(N)=O)c4)cc32)C1 | binding, competition with immobilised ligand | 1 µM | 98
Cn1nc(C(=O)NCc2ccc(C(=O)O)cc2)cc1-c1ccc2[nH]ccc2c1 | cell-free assay, competition with immobilised ligand | 0.1 µM | 95
